Measured values taken from ChEMBL document CHEMBL1152253, “Inhibition of the CRM1-mediated nucleocytoplasmic transport by N-azolylacrylates: structure-activity relationship and mechanism of action” (Bioorg Med Chem, 2008).
In brackets after ≈: the same amount, converted by molar mass. Activity calls are given as the source filed them. The rule behind the calls is not given here.

Key:
[1] = biological target: Exportin-1 (Homo sapiens) (UniProt O14980); assay: Inhibition of CRM1-mediated nucleocytoplasmic transport of RevM5 mutant in HEK293 cells assessed as RevM5-GFP nuclear localization at 2 ug/ml after 2 hrs by fluorescence microscopy; format: cell-based
Summary of the method: (§1)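 HEK 293T cells in 96-well trays were transfected with pRevM5-GFP by calcium phosphate, and compound was added one day later. RevM5-GFP distribution was scored by fluorescence microscopy 2 h after addition. Mainly nuclear localization was scored positive; cytoplasmic localization was scored negative.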

[2] = biological target: Exportin-1 (Homo sapiens) (UniProt O14980); assay: Inhibition of CRM1-mediated nucleocytoplasmic transport of RevM5 mutant in HEK293 cells assessed as RevM5-GFP nuclear localization at 10 ug/ml after 2 hrs by fluorescence microscopy; format: cell-based; summary of the method: as §1
[3] = biological target: Exportin-1 (Homo sapiens) (UniProt O14980); assay: Inhibition of CRM1-mediated nucleocytoplasmic transport of RevM5 mutant in HEK293 cells assessed as RevM5-GFP nuclear localization at 0.4 ug/ml after 2 hrs by fluorescence microscopy; format: cell-based; summary of the method: as §1
[4] = biological target: Exportin-1 (Homo sapiens) (UniProt O14980); assay: Inhibition of CRM1-mediated nucleocytoplasmic transport of RevM5 mutant in HEK293 cells assessed as RevM5-GFP nuclear localization at 0.08 ug/ml after 2 hrs by fluorescence microscopy; format: cell-based; summary of the method: as §1
HeLa [5] = assay: Inhibition of Rev-BFP/CRM1-EYFP interaction in human HeLa cells assessed as Rev-BFP/CRM1-EYFP nuclear colocalization by fluorescence microscopy; format: cell-based
Summary of the method: (§2)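 HeLa cells were co-transfected with Rev-BFP and CRM1-EYFP constructs (wild type or Cys528 mutant). One day later cells were PBS-washed and treated with compound in complete DMEM. Live cells were imaged by confocal microscopy at 30, 120 and 180 min and at 24 h. BFP was excited by a multiphoton laser at 760 nm, with emission collected at 390–480 nm. Read-out was Rev-dependent nucleolar co-localization of CRM1-EYFP.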

HeLa [6] = assay: Inhibition of Rev-BFP/CRM1Cys528Ser-EYFP mutant interaction in human HeLa cells assessed as Rev-BFP/CRM1Cys528Ser-EYFP nuclear colocalization at 25 nM after 2 hrs by fluorescence microscopy; format: cell-based; summary of the method: as §2
[7] = system: Human immunodeficiency virus 1; assay: Antiviral activity against HIV1 NL4-3 infected in HEK293T cells assessed as inhibition of virion-associated p24 antigen production after 24 hrs by ELISA; format: functional, organism-based
Summary of the method: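 HEK 293T cells in DMEM with 10% heat-inactivated FCS were transfected with the HIV-1 molecular clone NL4-3 by calcium phosphate. Compounds were added at a range of concentrations. Virus-associated p24 antigen in the supernatant was measured by ELISA 24 h after compound addition.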

[8] = system: Human immunodeficiency virus 1; assay: Antiviral activity against HIV1 3B infected in human OM10.1 cells assessed as inhibition of TNF-alpha-induced viral p24 production at 5 ug/mL after 48 hrs by ELISA; format: functional; parameters: scale not given: the % may be the effect or the level left
Summary of the method: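 OM10.1 cells chronically infected with HIV-1(IIIB), grown in RPMI 1640 with 10% FCS, were washed twice to remove cell-free virus and seeded at 120,000 cells/well with compound. Cultures were stimulated with 1 ng/ml TNF-α and incubated 48 h at 37 °C. Supernatant p24 was measured by ELISA.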

[9] = Cytotoxicity against HIV1 3B infected human OM10.1 cells at 10 ug/mL after 48 hrs by MTT assay; format: cell-based
Summary of the method: (§3)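 Cytotoxicity was read by MTT viability staining on the same TNF-α-stimulated (1 ng/ml), twice-washed HIV-1(IIIB) chronically infected OM10.1 cultures (120,000 cells/well). Compound was present throughout the 48 h incubation at 37 °C.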

[10] = Cytotoxicity against HIV1 3B infected human OM10.1 cells at 20 ug/mL after 48 hrs by MTT assay; format: cell-based; summary of the method: as §3

Exportin-1 (Homo sapiens), sequence (O14980 whole entry): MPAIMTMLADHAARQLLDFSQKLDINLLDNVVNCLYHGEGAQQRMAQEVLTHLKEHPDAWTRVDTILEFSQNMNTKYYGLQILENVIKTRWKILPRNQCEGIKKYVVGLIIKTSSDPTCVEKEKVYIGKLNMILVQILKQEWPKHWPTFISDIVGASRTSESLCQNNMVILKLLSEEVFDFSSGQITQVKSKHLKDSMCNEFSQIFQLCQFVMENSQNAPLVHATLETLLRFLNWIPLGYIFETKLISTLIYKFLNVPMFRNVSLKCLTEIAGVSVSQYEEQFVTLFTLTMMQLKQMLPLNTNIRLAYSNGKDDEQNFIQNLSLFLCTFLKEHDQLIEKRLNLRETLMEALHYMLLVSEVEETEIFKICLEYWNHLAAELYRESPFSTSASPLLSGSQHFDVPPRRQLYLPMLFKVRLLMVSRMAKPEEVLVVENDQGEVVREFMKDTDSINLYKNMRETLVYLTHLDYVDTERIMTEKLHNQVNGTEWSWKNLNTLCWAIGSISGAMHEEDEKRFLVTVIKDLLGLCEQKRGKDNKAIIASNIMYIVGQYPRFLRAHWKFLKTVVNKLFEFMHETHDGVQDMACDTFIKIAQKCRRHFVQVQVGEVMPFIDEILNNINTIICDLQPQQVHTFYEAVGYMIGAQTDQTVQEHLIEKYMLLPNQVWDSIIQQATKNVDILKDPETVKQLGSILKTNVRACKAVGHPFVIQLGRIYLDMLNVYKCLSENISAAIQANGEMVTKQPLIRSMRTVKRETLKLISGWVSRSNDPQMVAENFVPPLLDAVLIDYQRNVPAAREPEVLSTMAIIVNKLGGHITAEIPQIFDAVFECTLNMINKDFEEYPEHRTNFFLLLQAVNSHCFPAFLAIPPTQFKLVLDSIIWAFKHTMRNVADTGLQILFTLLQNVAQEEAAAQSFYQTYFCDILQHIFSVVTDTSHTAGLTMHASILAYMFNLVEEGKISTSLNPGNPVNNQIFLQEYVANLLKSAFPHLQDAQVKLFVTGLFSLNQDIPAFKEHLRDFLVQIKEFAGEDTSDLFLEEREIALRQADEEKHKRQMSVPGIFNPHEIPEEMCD

Ic1cccc(-c2nnn[nH]2)c1
Activity [1]: inactive
Activity [2]: inactive
Activity [3]: inactive
Activity [4]: inactive

CCOC(=O)/C=C\n1cnc(-c2ccccc2N)n1
Activity [2]: Active
Activity [3]: inactive
Activity [4]: inactive

CCOC(=O)/C=C/n1cnc(-c2ccccc2)c1
Activity [1]: inactive
Activity [3]: inactive
Activity [4]: inactive

CCOC(=O)/C=C\n1ncnn1
Activity [1]: inactive
Activity [2]: inactive
Activity [3]: inactive
Activity [4]: inactive

CCOC(=O)/C=C/n1nnnc1-c1ccccc1
Activity [1]: inactive
Activity [2]: inactive
Activity [3]: inactive
Activity [4]: inactive

CCOC(=O)/C=C/n1cnc(-c2ccccc2N)n1
Activity [1]: inactive
Activity [2]: inactive
Activity [3]: inactive
Activity [4]: inactive

CCOC(=O)/C=C/n1ccnc1-c1ccccc1
Activity [1]: inactive
Activity [2]: inactive
Activity [3]: inactive
Activity [4]: inactive

CCC(=C/[C@H](C)C/C=C/C(C)=C/[C@@H](C)C(=O)[C@@H](C)[C@H](O)[C@@H](C)C/C(C)=C/C(=O)O)/C=C/[C@@H]1OC(=O)C=C[C@@H]1C
Activity (HeLa [5]): inactive
Activity (HeLa [6]): inactive

CCOC(=O)/C=C\n1nnnc1-c1cccc(I)c1
Activity [1]: inactive
Activity [2]: inactive
Activity [3]: inactive
Activity [4]: inactive

CCOC(=O)/C=C/n1nnc(-c2cccc(F)c2)n1
Activity [1]: inactive
Activity [2]: Active
Activity [3]: inactive
Activity [4]: inactive

CCOC(=O)/C=C/n1ncnn1
Activity [1]: inactive
Activity [2]: inactive
Activity [3]: inactive
Activity [4]: inactive

CCOC(=O)/C=C/n1nnc(-c2ccccc2)n1
Activity [3]: inactive
Activity [4]: inactive

CCOC(=O)/C=C/n1nnc(-c2cccc(Cl)c2)n1
Activity [2]: Active
Activity [3]: inactive
Activity [4]: inactive
EC50 ([7]; Human immunodeficiency virus 1, NL4-3, HEK-293T): 0.6 µg/mL (≈ 2.15 µM)
Activity [8]: 94%
Activity [9]: Toxic
Activity [10]: Toxic

CCOC(=O)/C=C/n1nnc(-c2ccc(Cl)cc2)n1
Activity [1]: inactive
Activity [2]: Active
Activity [3]: inactive
Activity [4]: inactive

CCOC(=O)/C=C\n1nnc(-c2cccc(Br)c2)n1
Activity [1]: Active
Activity [2]: Active
Activity [4]: inactive

Cc1ccnc2c1NC(=O)c1cccnc1N2C1CC1
Activity ([7]; HEK-293T): inactive

CCOC(=O)/C=C/n1nnnc1-c1cccc(I)c1
Activity [1]: inactive
Activity [3]: inactive
Activity [4]: inactive

CCOC(=O)/C=C/n1nnnc1-c1ccc(Cl)cc1
Activity [1]: inactive
Activity [2]: inactive
Activity [3]: inactive
Activity [4]: inactive

CCOC(=O)/C=C/n1nnc(-c2cccc(Br)c2)n1
Activity [2]: Active
Activity [3]: inactive
Activity [4]: inactive

CCOC(=O)/C=C\n1nnnc1-c1cccc(Cl)c1
Activity [1]: inactive
Activity [2]: Active
Activity [3]: inactive
Activity [4]: inactive

CCOC(=O)/C=C\n1nnc(-c2cccc(I)c2)n1
Activity [1]: Active
Activity [2]: Active
Activity [4]: inactive

CCOC(=O)/C=C/n1nnc(-c2ccccc2Cl)n1
Activity [1]: inactive
Activity [2]: Active
Activity [3]: inactive
Activity [4]: inactive

CCOC(=O)/C=C\n1nnnc1-c1cccc(Br)c1
Activity [1]: inactive
Activity [2]: inactive
Activity [3]: inactive
Activity [4]: inactive

CCOC(=O)/C=C/n1nnnc1-c1cccc(F)c1
Activity [1]: inactive
Activity [3]: inactive
Activity [4]: inactive

Clc1ccc(-c2nnn[nH]2)cc1
Activity [1]: inactive
Activity [2]: inactive
Activity [3]: inactive
Activity [4]: inactive

CCOC(=O)/C=C\n1nnc(-c2cc(Cl)ccc2N)n1
Activity [1]: Active
Activity [2]: Active
Activity [3]: Active
Activity [4]: inactive

CCOC(=O)/C=C/n1nnnc1-c1cccc(Br)c1
Activity [1]: inactive
Activity [3]: inactive
Activity [4]: inactive

CCOC(=O)/C=C\n1nnnc1-c1ccccc1Cl
Activity [1]: inactive
Activity [3]: inactive
Activity [4]: inactive

Fc1cccc(-c2nnn[nH]2)c1
Activity [1]: inactive
Activity [2]: inactive
Activity [3]: inactive
Activity [4]: inactive

CCOC(=O)/C=C\n1nnc(-c2ccccc2Cl)n1
Activity [1]: Active
Activity [2]: Active
Activity [4]: inactive

CCOC(=O)C=Cn1ccnc1-c1ccccc1
Activity [1]: inactive
Activity [2]: inactive
Activity [3]: inactive
Activity [4]: inactive

c1ccc(-c2nnn[nH]2)cc1
Activity [1]: inactive
Activity [2]: inactive
Activity [3]: inactive
Activity [4]: inactive

CCOC(=O)/C=C\n1cnc(-c2ccccc2)c1
Activity [2]: Active
Activity [3]: inactive
Activity [4]: inactive

CCOC(=O)/C=C/n1nnnc1-c1cccc(Cl)c1
Activity [1]: inactive
Activity [3]: inactive
Activity [4]: inactive

CCOC(=O)/C=C\n1nnc(-c2ccccc2)n1
Activity [1]: inactive
Activity [2]: Active
Activity [3]: inactive
Activity [4]: inactive

CCOC(=O)/C=C/n1nnc(-c2cc(Cl)ccc2N)n1
Activity [1]: Active
Activity [2]: Active
Activity [3]: inactive
Activity [4]: inactive

Brc1cccc(-c2nnn[nH]2)c1
Activity [1]: inactive
Activity [2]: inactive
Activity [3]: inactive
Activity [4]: inactive

Nc1cc(Cl)ccc1-c1nnn[nH]1
Activity [1]: inactive
Activity [2]: inactive
Activity [3]: inactive
Activity [4]: inactive

CCOC(=O)/C=C/n1nnc(-c2cccc(I)c2)n1
Activity [2]: Active
Activity [3]: inactive
Activity [4]: inactive

CCOC(=O)/C=C\n1nnc(-c2cccc(F)c2)n1
Activity [1]: Active
Activity [2]: Active
Activity [4]: inactive

Clc1ccccc1-c1nnn[nH]1
Activity [1]: inactive
Activity [2]: inactive
Activity [3]: inactive
Activity [4]: inactive

CCOC(=O)/C=C\n1nnnc1-c1ccc(Cl)cc1
Activity [1]: inactive
Activity [2]: Active
Activity [3]: inactive
Activity [4]: inactive

CCOC(=O)/C=C/n1ccc(-c2ccccc2)n1
Activity [1]: inactive
Activity [2]: inactive
Activity [3]: inactive
Activity [4]: inactive

CCOC(=O)/C=C\n1ccc(-c2ccccc2)n1
Activity [1]: inactive
Activity [2]: inactive
Activity [3]: inactive
Activity [4]: inactive

CCOC(=O)/C=C\n1nnnc1-c1cccc(F)c1
Activity [1]: inactive
Activity [2]: inactive
Activity [3]: inactive
Activity [4]: inactive

CCOC(=O)/C=C\n1nnc(-c2ccc(Cl)cc2)n1
Activity [2]: Active
Activity [3]: inactive
Activity [4]: inactive
